Data reported in ChEMBL document CHEMBL3785023, “Development and Pharmacological Characterization of Selective Blockers of 2-Arachidonoyl Glycerol Degradation with Efficacy in Rodent Models of Multiple Sclerosis and Pain” (J Med Chem, 2016).
Active and inactive are the calls of the source.

Tests used:
[1] = target: T1, Fatty-acid amide hydrolase 1 (Homo sapiens, UniProt O00519); assay: Inhibition of recombinant C-terminal His-tagged human FAAH expressed in sf21 cells using N-arachidonoyl-[14C]-ethanolamine as substrate assessed as reduction in [14C]ethanolamine production incubated for 30 mins by scintillation counting method
T1 sequence (O00519 whole entry): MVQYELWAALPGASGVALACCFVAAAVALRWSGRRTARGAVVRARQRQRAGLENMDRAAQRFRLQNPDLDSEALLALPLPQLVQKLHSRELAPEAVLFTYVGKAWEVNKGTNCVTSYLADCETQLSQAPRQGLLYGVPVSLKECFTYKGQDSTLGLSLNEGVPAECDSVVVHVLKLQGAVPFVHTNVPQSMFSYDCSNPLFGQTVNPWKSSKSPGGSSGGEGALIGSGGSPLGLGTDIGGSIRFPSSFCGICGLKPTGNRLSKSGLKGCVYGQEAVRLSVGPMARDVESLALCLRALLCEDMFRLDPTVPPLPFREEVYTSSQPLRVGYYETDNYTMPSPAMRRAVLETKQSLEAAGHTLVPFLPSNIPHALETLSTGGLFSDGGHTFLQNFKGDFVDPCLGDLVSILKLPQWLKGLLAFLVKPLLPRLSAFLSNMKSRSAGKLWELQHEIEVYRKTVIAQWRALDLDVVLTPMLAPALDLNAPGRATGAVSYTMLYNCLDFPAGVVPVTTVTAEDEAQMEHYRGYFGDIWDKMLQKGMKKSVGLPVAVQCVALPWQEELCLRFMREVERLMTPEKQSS
In short: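 Human recombinant FAAH (2 µg/sample) incubated in 50 mM Tris-HCl, pH 9.5, 37 °C, 30 min with N-arachidonoyl-[14C]-ethanolamine diluted with unlabelled AEA. [14C]-ethanolamine released was quantified by scintillation counting of the aqueous phase after extraction with 2 volumes CHCl3/MeOH 1:1. Values are means of three experiments.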

[2] = target: T2, Monoglyceride lipase (Homo sapiens, UniProt Q99685); assay: Inhibition of recombinant C-terminal His6-tagged human MAGL expressed in Escherichia coli using 2-arachidonoyl-[3H]-glycerol as substrate preincubated for 10 mins followed by substrate addition measured after 20 mins by scintillation counting method
T2 sequence (Q99685 whole entry): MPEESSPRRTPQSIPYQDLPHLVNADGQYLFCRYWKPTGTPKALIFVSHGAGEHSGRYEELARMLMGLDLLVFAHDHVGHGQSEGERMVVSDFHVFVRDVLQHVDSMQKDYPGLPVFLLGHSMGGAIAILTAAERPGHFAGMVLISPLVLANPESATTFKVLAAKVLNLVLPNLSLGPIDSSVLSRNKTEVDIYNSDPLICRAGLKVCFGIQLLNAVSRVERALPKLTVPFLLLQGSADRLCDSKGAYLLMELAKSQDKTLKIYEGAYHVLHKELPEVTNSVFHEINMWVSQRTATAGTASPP
In short: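 Human recombinant MGL (10,000xg cytosolic fraction, 0.05 µg/sample) is pre-incubated with compound for 10 min. It is then incubated 20 min at 37 °C in 50 mM Tris-HCl pH 7.0 with 2-arachidonoyl-[3H]-glycerol diluted with unlabelled 2-AG. The mix is extracted with 2 vol CHCl3/MeOH 1:1, and [3H]-glycerol in the aqueous phase is counted by scintillation. Values are means of three experiments.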

[3] = system: Heart; assay: Cardiotoxicity in Langendorff-perfused Sprague-Dawley rat heart assessed as intraventricular conduction time at 0.001 uM by ECG analysis (reference value: 14.26 +/- 0.71 milliseconds); format: toxicity, tissue-based, Cardiac ventricle
[4] = system: Heart; assay: Cardiotoxicity in Langendorff-perfused Sprague-Dawley rat heart assessed as corrected time duration of action potential at 0.1 uM by ECG analysis (reference value: 155.26 +/- 2.96 milliseconds); format: toxicity, tissue-based
[5] = system: Salmonella typhimurium; assay: Mutagenicity in Salmonella typhimurium TA100 assessed as increase in number of colonies at 1 uM by Ames test; format: toxicity, organism-based; conditions: salmonella enterica subsp. enterica serovar typhimurium
[6] = system: Mus musculus; assay: Toxicity in CD-1 mouse assessed as changes in normal pain threshold at 3 to 10 mg/kg, po measured up to 60 mins by hot plate test; format: organism-based; conditions: in vivo, 1 h
[7] = target: Cannabinoid receptor 1 (Homo sapiens, UniProt P21554); assay: Displacement of [3H]-CP-55940 from human recombinant CB1 receptor expressed in HEK293 cells after 90 mins; format: cell-based
In short: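 Membranes from HEK-293 cells stably expressing human CB1 (Bmax 2.9 pmol/mg) or CB2 (Bmax 6.0 pmol/mg) incubated 90 min at 30 °C with [3H]-CP-55,940: 0.4 nM for CB1, 0.53 nM for CB2. Non-specific binding defined with 10 µM WIN 55212-2.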

[8] = target: T2, Monoglyceride lipase; assay: Inhibition of recombinant C-terminal His6-tagged human MAGL expressed in Escherichia coli using 2-arachidonoyl-[3H]-glycerol as substrate incubated for 20 mins by scintillation counting method
[9] = system: Heart; assay: Cardiotoxicity in Langendorff-perfused Sprague-Dawley rat heart assessed as corrected time duration of action potential at 0.01 uM by ECG analysis (reference value: 155.26 +/- 2.96 milliseconds); format: toxicity, tissue-based
[10] = system: Mus musculus; assay: Inhibition of demyelination in experimental autoimmune encephalomyelitis C57BL/6J mouse spinal cord at 3 mg/kg, ip administered post CB1 antagonist/inverse agonist AM251 addition by luxol fast blue staining based microscopic analysis; format: functional, organism-based
In short: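 EAE induced in female C57BL/6J mice with MOG35-55, then 3 mg/kg i.p. daily. AM251 or AM630 (1 mg/kg), where used, given 10 min before each dose. Spinal cord white matter stained with Luxol Fast Blue and demyelinated areas assessed by microscopy.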

[11] = system: Mus musculus; assay: Reduction of IBA1 positive cells in white matter anterior fasciculus of experimental autoimmune encephalomyelitis C57BL/6J mouse spinal cord at 3 mg/kg, ip by immunofluorescence assay; format: functional, organism-based
In short: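 Female C57BL/6J mice immunized with MOG35-55 received 3 mg/kg i.p. daily. Spinal cord white matter (anterior fasciculus) was stained for Iba1, with DAPI nuclear counterstain. Iba1-positive cells were counted per optic field. One-way ANOVA with Bonferroni test.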

[12] = system: Mus musculus; assay: Change in cumulative score in myelin oligodendrocyte glycoprotein (35 to 55)-induced C57BL/6J mouse experimental autoimmune encephalomyelitis model of multiple sclerosis at 3 mg/kg, ip dosed on day 6 postimmunization up to 21 day postimmunization measured from day 8 postimmunization; format: functional, organism-based
In short: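 Female C57BL/6J mice immunized with MOG35-55 peptide. Given 3 mg/kg i.p. daily from day 6 post-immunization to the acute stage (21 ± 1 d.p.i.). Clinical score recorded daily and as a cumulative score; n = 7–9 per group.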

Sequence of Cannabinoid receptor 1 (P21554 whole entry): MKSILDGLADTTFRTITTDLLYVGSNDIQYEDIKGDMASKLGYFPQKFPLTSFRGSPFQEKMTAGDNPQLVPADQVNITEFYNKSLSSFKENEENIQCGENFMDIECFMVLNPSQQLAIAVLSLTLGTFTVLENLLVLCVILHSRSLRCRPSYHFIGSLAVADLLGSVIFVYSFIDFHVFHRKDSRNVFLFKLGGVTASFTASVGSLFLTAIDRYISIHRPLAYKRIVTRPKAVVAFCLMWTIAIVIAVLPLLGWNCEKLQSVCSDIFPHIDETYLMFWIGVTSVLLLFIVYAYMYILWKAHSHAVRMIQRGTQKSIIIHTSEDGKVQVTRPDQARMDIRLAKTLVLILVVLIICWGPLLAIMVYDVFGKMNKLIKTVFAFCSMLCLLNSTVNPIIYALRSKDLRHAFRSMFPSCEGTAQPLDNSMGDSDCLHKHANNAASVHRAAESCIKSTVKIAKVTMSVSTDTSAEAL

| SMILES | IC50 [1] [nM] | IC50 [2] [nM] | Time [3] [ms] | Time [4] [ms] | Activity [5] | Activity [6] | IC50 [7] [nM] | IC50 [8] [nM] | Time [9] [ms] | inhibition [10] | Activity [11] | Activity [12] |
| --- | --- | --- | --- | --- | --- | --- | --- | --- | --- | --- | --- | --- |
| O=C1[C@H](c2ccc(F)cc2)[C@@H](c2ccc3c(c2)OCO3)N1C1CCN(C(=O)n2cncn2)CC1 (racemic) [listing 1 of 2 here] | 2880 | 196 | 14.02 | 154.6 | Non-toxic | Non-toxic | > 10000 | 7.4 | 156.3 |  |  |  |
| O=C1[C@H](c2ccc(F)cc2)[C@@H](c2ccc3c(c2)OCO3)N1C1CCN(C(=O)n2cncn2)CC1 (racemic) [listing 2 of 2 here] |  |  |  |  |  |  |  |  |  | inactive | Active | Active |
